Experimental data gathered from unrelated publications.
Protocols differ between the studies behind these lines.
RET M918T: Proto-oncogene tyrosine-protein kinase receptor Ret (RET, Homo sapiens, UniProt P07949, M918T)
RET V804M: Proto-oncogene tyrosine-protein kinase receptor Ret (RET, Homo sapiens, UniProt P07949, V804M)
RET V804L: Proto-oncogene tyrosine-protein kinase receptor Ret (RET, Homo sapiens, UniProt P07949, V804L)
RET: Proto-oncogene tyrosine-protein kinase receptor Ret (RET, Homo sapiens, UniProt P07949)

Structure (SMILES)	target	assay	conditions	remaining binding
CN(C)c1ncc(F)c(-c2cnn3ncccc23)n1	RET M918T	binding	1 µM	96%
CCN1CCN(Cc2ccc(C(=O)Nc3ccc(C)c(Oc4ccc5c(c4)CC(=O)N5)c3)cc2C(F)(F)F)CC1	RET V804M	binding, competition with immobilised ligand	1 µM	67%
CN1CCN(c2ccc(Nc3nccc(-c4ccccc4)n3)cc2C(F)(F)F)CC1	RET V804L	binding	10 µM	40%
CNC(=O)Nc1ccc2c(c1)CC[C@@]21OC(=O)N(CC(=O)N(Cc2ccc(F)cc2)[C@@H](C)C(F)(F)F)C1=O	RET V804M	cell-free assay, competition with immobilised ligand	1 µM	98%
C[C@@H](c1ccc(-n2cnc3c(N)ncnc32)cc1)N1CCc2nn(C)c(Cc3ccccc3)c2C1=O	RET V804M	binding, competition with immobilised ligand	0.1 µM	80%
O=C(c1ccc(Nc2ncc(Cl)c(-c3cc4ccccc4s3)n2)cc1)N1CCC(N2CCCC2)CC1	RET M918T	binding, competition with immobilised ligand	1 µM	13%
c1cncc(-c2cccc(Nc3nccc(NC4CCCCC4)n3)c2)c1	RET V804L	binding, competition with immobilised ligand	10 µM	10%
N[C@H]1CCN(c2nccc(-c3cnn4ncccc34)n2)C1	RET	binding	1 µM	51%
O=C(c1ccc(Nc2nccc(-c3cc4ccccc4s3)n2)cc1)N1CCC(N2CCCC2)CC1	RET V804M	binding, competition with immobilised ligand	1 µM	99%
Cc1cc(C)c(-n2ccn3nc(-c4cccnc4)cc23)cc1NC(=O)c1cc(C#N)cc(S(F)(F)(F)(F)F)c1	RET V804L	cell-free assay, competition with immobilised ligand	0.1 µM	93.6%
COc1cnc(Nc2cccc(S(N)(=O)=O)c2)nc1N1CCN(c2ccccc2)C(=O)C1	RET V804M	binding, competition with immobilised ligand	1 µM	77%
CN(C)C(=O)Cn1cc(-c2nc([C@@](C)(c3ccc(-c4cnc(N)nc4)cc3)C3CC3)no2)cn1	RET V804L	cell-free assay, competition with immobilised ligand	1 µM	93%
C[C@@H]1CCN(c2nccc(-c3cnn4ncccc34)n2)C1	RET	binding	1 µM	70%
CNC(=O)c1ccc(Nc2ncc(C(F)(F)F)c(NCc3nccnc3N(C)S(C)(=O)=O)n2)cc1	RET V804M	cell-free assay, competition with immobilised ligand	0.1 µM	30%
O=C(NCC1CCOCC1)c1n[nH]cc1NC(=O)c1c(F)cccc1F	RET	binding, competition with immobilised ligand	1 µM	98%
O=C(NCCCN1CCOCC1)c1ccc(Nc2nccc(-c3cc4ccccc4s3)n2)cc1	RET	binding, competition with immobilised ligand	1 µM	55%
COc1ncc2cc3ccccc3nc2c1C#N	RET V804L	cell-free assay, competition with immobilised ligand	5 µM	94%
CN(c1nccc(-c2cnn3ncccc23)n1)C1CC1	RET	binding	1 µM	84%
C[C@@H]1CN(c2cc(-c3nn(C)c4ccc(OC5(C)CC5)cc34)ncn2)C[C@H](C)O1	RET V804M	cell-free assay, competition with immobilised ligand	1 µM	100%
c1cnn2ncc(-c3ccnc(N4CCC45COC5)n3)c2c1	RET V804L	binding	1 µM	91%
O=C1NC(c2ccccn2)Sc2ccccc21 (centres unmarked)	RET V804M	cell-free assay, competition with immobilised ligand	1 µM	86%
F[C@@H]1CCN(c2nccc(-c3cnn4ncccc34)n2)C1	RET	binding	1 µM	92%
CC(C)CC(=O)N1CCc2nc(-c3ccc(Br)cc3)nc(N(C)Cc3ccccc3)c2C1	RET V804M	cell-free assay, competition with immobilised ligand	0.1 µM	82%
